{"source": "ChEMBL document CHEMBL1124831", "about": "“Conjugate addition ligands of opioid antagonists. Methacrylate esters and ethers of 6 alpha- and 6 beta-naltrexol” (J Med Chem, 1990)", "key": {"[1]": {"biological_target": "Mu-type opioid receptor (Bos taurus, UniProt P79350)", "sequence (P79350 whole entry)": "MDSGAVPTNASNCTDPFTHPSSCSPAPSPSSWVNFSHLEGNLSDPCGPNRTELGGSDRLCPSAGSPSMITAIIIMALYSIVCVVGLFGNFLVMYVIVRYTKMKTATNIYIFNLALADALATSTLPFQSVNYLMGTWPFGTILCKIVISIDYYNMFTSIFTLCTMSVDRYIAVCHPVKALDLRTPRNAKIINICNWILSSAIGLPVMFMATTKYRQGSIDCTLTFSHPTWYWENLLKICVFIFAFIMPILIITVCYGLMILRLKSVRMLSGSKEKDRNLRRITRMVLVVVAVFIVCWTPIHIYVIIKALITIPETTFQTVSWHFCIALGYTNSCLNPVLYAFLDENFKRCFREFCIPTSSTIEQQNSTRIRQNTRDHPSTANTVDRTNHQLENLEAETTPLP", "assay": "In vitro binding affinity against Opioid receptor mu 1 from bovine caudate nucleus determined in presence of [3H]DAGO (1 nM)", "method_in_brief": "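Crude bovine striatal membranes were stored at -70 °C. […] Competitor was tested at five concentrations, with nonspecific binding defined by 10 μM naloxone. Incubation was 45 min at 25 °C in 50 mM Tris-HCl or potassium phosphate, pH 7.4, with 1 mM EDTA. Read-out was GF/B filtration and scintillation counting. IC50 is from duplicates or triplicates.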"}, "[2]": {"biological_target": "T1, Opioid receptors; mu/kappa/delta (Homo sapiens, UniProt P41145+P41143+P35372)", "T1 sequence (P35372 whole entry, looked up)": "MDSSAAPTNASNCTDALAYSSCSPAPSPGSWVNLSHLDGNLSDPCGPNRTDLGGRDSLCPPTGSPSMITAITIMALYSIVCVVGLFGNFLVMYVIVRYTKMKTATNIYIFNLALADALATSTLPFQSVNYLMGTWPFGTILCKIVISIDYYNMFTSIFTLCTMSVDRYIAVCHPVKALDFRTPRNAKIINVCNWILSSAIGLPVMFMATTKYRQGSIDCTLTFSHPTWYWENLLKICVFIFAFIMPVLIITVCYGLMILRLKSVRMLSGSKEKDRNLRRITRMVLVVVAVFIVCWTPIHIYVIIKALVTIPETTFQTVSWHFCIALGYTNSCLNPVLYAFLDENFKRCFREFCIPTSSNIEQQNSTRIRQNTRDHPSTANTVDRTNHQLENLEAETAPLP", "T1 sequence (P41143 whole entry, looked up)": "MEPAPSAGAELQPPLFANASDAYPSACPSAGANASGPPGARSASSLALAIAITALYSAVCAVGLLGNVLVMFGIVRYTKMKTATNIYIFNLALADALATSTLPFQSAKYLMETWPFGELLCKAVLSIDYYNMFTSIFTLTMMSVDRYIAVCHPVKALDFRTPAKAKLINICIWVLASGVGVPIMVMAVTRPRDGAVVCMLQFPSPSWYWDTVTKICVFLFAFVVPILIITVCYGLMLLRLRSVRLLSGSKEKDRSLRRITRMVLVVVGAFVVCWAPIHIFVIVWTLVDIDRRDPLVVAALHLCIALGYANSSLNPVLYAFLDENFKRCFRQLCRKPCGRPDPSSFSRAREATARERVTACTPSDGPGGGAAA", "T1 sequence (P41145 whole entry, looked up)": "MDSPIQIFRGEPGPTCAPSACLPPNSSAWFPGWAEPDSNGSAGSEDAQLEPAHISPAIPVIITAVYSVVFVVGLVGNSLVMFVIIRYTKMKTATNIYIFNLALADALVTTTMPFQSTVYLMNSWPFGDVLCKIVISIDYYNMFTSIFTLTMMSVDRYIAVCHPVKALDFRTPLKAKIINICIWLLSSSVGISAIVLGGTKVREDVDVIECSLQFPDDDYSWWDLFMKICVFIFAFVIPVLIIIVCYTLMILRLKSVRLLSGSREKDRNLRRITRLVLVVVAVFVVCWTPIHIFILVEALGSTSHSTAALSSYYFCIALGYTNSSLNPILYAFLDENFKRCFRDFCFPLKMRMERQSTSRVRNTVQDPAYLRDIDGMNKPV", "conditions": "Bos taurus; at 100 nM"}, "[3]": {"biological_target": "T1, Opioid receptors; mu/kappa/delta", "assay": "In vitro binding affinity against Opioid receptors from bovine caudate nucleus determined in presence of [3H]- bremazocine (0.5 nM)", "assay_type": "protein assay, Bos taurus", "conditions": "target entry is the homologue from another species", "method_in_brief": "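Crude bovine striatal membranes were stored at -70 °C. Competitor was tested at five concentrations, with nonspecific binding defined by 10 μM naloxone. Incubation was 45 min at 25 °C in 50 mM Tris-HCl or potassium phosphate, pH 7.4, with 1 mM EDTA. Read-out was GF/B filtration and scintillation counting. IC50 is from duplicates or triplicates.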"}, "[4]": {"biological_target": "T1, Opioid receptors; mu/kappa/delta", "conditions": "Bos taurus; at 100 nM", "remark": "listed apart in the source"}, "[5]": {"biological_target": "T1, Opioid receptors; mu/kappa/delta", "conditions": "Bos taurus; at 100 nM", "remark": "listed apart in the source"}, "[6]": {"species_on_record": "Mus musculus", "assay": "Antagonist activity against morphine was determined […] in mice using tail flick assay", "assay_type": "functional", "method_in_brief": "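Mouse tail-flick test against morphine given sc, run by the Committee on Problems of Drug Dependence. The antagonist dose giving 50% blockade (AD50, mg/kg) is reported with 95% confidence limits.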"}, "[7]": {"biological_target": "T1, Opioid receptors; mu/kappa/delta", "conditions": "Bos taurus; at 20 nM"}, "[8]": {"biological_target": "T1, Opioid receptors; mu/kappa/delta", "assay": "Irreversible inhibition of 1 nM DAGO binding against Opioid receptors from unwashed bovine caudate membrane at 10 nM in presence of NaCl", "design": "scale not given: the % may be the effect or the level left", "conditions": "Bos taurus, target entry is the homologue from another species"}, "[9]": {"biological_target": "T1, Opioid receptors; mu/kappa/delta", "conditions": "Bos taurus; at 20 nM", "remark": "listed apart in the source"}, "[10]": {"biological_target": "T1, Opioid receptors; mu/kappa/delta", "assay": "Irreversible inhibition of 1 nM DAGO binding against Opioid receptors from protected bovine caudate membrane at 10 nM in presence of NaCl", "design": "scale not given: the % may be the effect or the level left", "conditions": "Bos taurus, target entry is the homologue from another species"}, "[11]": {"biological_target": "T1, Opioid receptors; mu/kappa/delta", "conditions": "Bos taurus; at 100 nM", "remark": "listed apart in the source"}, "[12]": {"biological_target": "T1, Opioid receptors; mu/kappa/delta", "conditions": "Bos taurus; at 100 nM", "remark": "listed apart in the source"}, "[13]": {"biological_target": "T1, Opioid receptors; mu/kappa/delta", "conditions": "Bos taurus; at 20 nM", "remark": "listed apart in the source"}}}
{"molecule": "C=C1CC2(CCC3(O)[C@H]4Cc5ccc(O)c6c5[C@@]3(CCN4CC3CC3)C2O6)OC1=O", "note": "(some centres undefined)", "values": [{"measurement": "IC50", "setting": "[1]", "value": 1.8, "unit": "nM"}, {"measurement": "Control", "setting": "[2]", "value": 16, "unit": "%"}, {"measurement": "IC50", "setting": "[3]", "value": 6, "unit": "nM"}, {"measurement": "Control", "setting": "[4]", "value": 50, "unit": "%"}, {"measurement": "Control", "setting": "[5]", "value": 85, "unit": "%"}]}
{"molecule": "C=C(CO[C@@H]1CC[C@@]2(O)[C@H]3Cc4ccc(O)c5c4[C@@]2(CCN3CC2CC2)[C@H]1O5)C(=O)OC", "values": [{"measurement": "IC50", "setting": "[1]", "value": 1.5, "unit": "nM"}, {"measurement": "AD50", "setting": "[6]", "value": 0.02, "unit": "mg/kg"}, {"measurement": "Control", "setting": "[7]", "value": 35, "unit": "%"}, {"measurement": "Control", "setting": "[8]", "value": 20, "unit": "%"}, {"measurement": "IC50", "setting": "[3]", "value": 12, "unit": "nM"}, {"measurement": "Control", "setting": "[9]", "value": 59, "unit": "%"}, {"measurement": "Control", "setting": "[10]", "value": 95, "unit": "%"}]}
{"molecule": "C=C(C)C(=O)O[C@H]1CC[C@@]2(O)[C@H]3Cc4ccc(O)c5c4[C@@]2(CCN3CC2CC2)[C@H]1O5", "values": [{"measurement": "Control", "setting": "[11]", "value": 22, "unit": "%"}, {"measurement": "IC50", "setting": "[1]", "value": 6.8, "unit": "nM"}, {"measurement": "AD50", "setting": "[6]", "value": 0.02, "unit": "mg/kg"}, {"measurement": "Control", "setting": "[12]", "value": 100, "unit": "%"}, {"measurement": "IC50", "setting": "[3]", "value": 20, "unit": "nM"}]}
{"molecule": "C=C(C)C(=O)OC1CCC2(O)C3Cc4ccc(O)c5c4[C@@]2(CCN3CC2CC2)C1O5", "note": "(some centres undefined)", "values": [{"measurement": "Control", "setting": "[11]", "value": 39, "unit": "%"}, {"measurement": "IC50", "setting": "[1]", "value": 1, "unit": "nM"}, {"measurement": "AD50", "setting": "[6]", "value": 0.02, "unit": "mg/kg"}, {"measurement": "Control", "setting": "[12]", "value": 100, "unit": "%"}, {"measurement": "IC50", "setting": "[3]", "value": 5, "unit": "nM"}]}
{"molecule": "O=C1CC[C@@]2(O)[C@H]3Cc4ccc(O)c5c4[C@@]2(CCN3CC2CC2)[C@H]1O5", "note": "[NALTREXONE]", "values": [{"measurement": "AD50", "setting": "[6]", "value": 0.007, "unit": "mg/kg"}]}
{"molecule": "C=C(COC1CCC2(O)C3Cc4ccc(O)c5c4[C@@]2(CCN3CC2CC2)C1O5)C(=O)OC", "note": "(some centres undefined)", "values": [{"measurement": "IC50", "setting": "[1]", "value": 0.18, "unit": "nM"}, {"measurement": "AD50", "setting": "[6]", "value": 0.07, "unit": "mg/kg"}, {"measurement": "Control", "setting": "[7]", "value": 17, "unit": "%"}, {"measurement": "IC50", "setting": "[3]", "value": 2.4, "unit": "nM"}, {"measurement": "Control", "setting": "[13]", "value": 96, "unit": "%"}, {"measurement": "Control", "setting": "[9]", "value": 79, "unit": "%"}]}
